Data taken from ChEMBL document CHEMBL4043302, “Lead Diversification at the Nanomole Scale Using Liver Microsomes and Quantitative Nuclear Magnetic Resonance Spectroscopy: Application to Phosphodiesterase 2 Inhibitors” (J Med Chem, 2018).

System: not listed separately
Test: Apparent permeability across RRCK cells after 1.5 hrs
Assay type: ADME, cell-based, Canis lupus familiaris, MDCKII-LE
Conditions: dog, MDCK

Structure (SMILES) | Papp at 1.5 h
COc1ccc(Cc2nn3c([C@@H](CCC(O)c4ccccc4)[C@H](C)O)nc(C)c3c(=O)[nH]2)cc1OC (stereo in doubt) | 2.8 ×10⁻⁶ cm/s
Cc1nn2c(-c3c(C)n[nH]c3-c3ccc(C(F)(F)F)cc3)nc(CO)c2c(=O)[nH]1 | 0.94 ×10⁻⁶ cm/s
Cc1nn2c(-c3c(C)nn(C)c3-c3ccc(C(F)(F)F)cc3)nc(CO)c2c(=O)[nH]1 | 8.3 ×10⁻⁶ cm/s
COc1ccc(Cc2nn3c([C@@H](CC(O)C(O)c4ccccc4)[C@@H](C)O)nc(C)c3c(=O)[nH]2)cc1OC (some centres undefined) | 0.56 ×10⁻⁶ cm/s
Cc1nn2c(-c3c(CO)nn(C)c3-c3ccc(Cl)cc3)nc(C)c2c(=O)[nH]1 | 19 ×10⁻⁶ cm/s
Cc1nn2c(-c3c(CO)nn(C)c3-c3ccc(C(F)(F)F)c(CO)c3)nc(C)c2c(=O)[nH]1 | 0.55 ×10⁻⁶ cm/s
Cc1nn2c(-c3c(C)nn(C)c3-c3ccc(C(F)(F)F)c(CO)c3)nc(C)c2c(=O)[nH]1 | 3 ×10⁻⁶ cm/s
Cc1nn2c(-c3c(C(=O)O)nn(C)c3-c3ccc(C(F)(F)F)c(C)c3)nc(C)c2c(=O)[nH]1 | 53 ×10⁻⁶ cm/s
COc1ccc(Cc2nn3c([C@@H](CCC(O)c4ccccc4)[C@@H](C)O)nc(C)c3c(=O)[nH]2)cc1O (some centres undefined) | 1.1 ×10⁻⁶ cm/s
COc1ccc(Cc2nn3c([C@@H](CCC(O)c4ccccc4)[C@H](C)O)nc(C)c3c(=O)[nH]2)cc1O (some centres undefined) | 1.2 ×10⁻⁶ cm/s
COc1ccc(Cc2nn3c([C@@H](CCC(=O)c4ccccc4)[C@@H](C)O)nc(C)c3c(=O)[nH]2)cc1OC | 11 ×10⁻⁶ cm/s
COc1ccc(Cc2nn3c([C@@H](CCC(O)c4ccccc4)[C@@H](C)O)nc(C)c3c(=O)[nH]2)cc1OC (single isomer, unassigned; diastereomer 1) | 2 ×10⁻⁶ cm/s
COc1cc(Cc2nn3c([C@@H](CCC(O)c4ccccc4)[C@@H](C)O)nc(C)c3c(=O)[nH]2)ccc1O (some centres undefined) | 1.2 ×10⁻⁶ cm/s
COc1ccc(-c2c(-c3nc(CO)c4c(=O)[nH]c(C)nn34)c(C)nn2C)cn1 | 0.76 ×10⁻⁶ cm/s

System: not listed separately
Test: Drug level in rabbit liver microsomes treated with 7-(1,3-Dimethyl-5-(3-methyl-4-(trifluoromethyl)phenyl)-1H-pyrazol-4-yl)-2,5-dimethylimidazo[5,1-f ][1,2,4]triazin-4(3H)-one at 20 uM after 1 hr by UHPLC-UV-HRMS method
Assay type: ADME, Oryctolagus cuniculus, microsome
Conditions: not given

Structure (SMILES) | Drug metabolism
Cc1nn2c(-c3c(CO)nn(C)c3-c3ccc(C(F)(F)F)c(CO)c3)nc(C)c2c(=O)[nH]1 | Metabolite_Detected
Cc1nn2c(-c3c(C)nn(C)c3-c3ccc(C(F)(F)F)c(CO)c3)nc(C)c2c(=O)[nH]1 | Metabolite_Detected
Cc1nn2c(-c3c(C(=O)O)nn(C)c3-c3ccc(C(F)(F)F)c(C)c3)nc(C)c2c(=O)[nH]1 | Metabolite_Detected

System: Liver
Test: Drug level in dog liver microsomes treated with 2-(3,4-dimethoxybenzyl)-7-((2R,3R)-2-hydroxy-6-phenylhexan-3-yl)-5-methylimidazo[1,5-f][1,2,4]triazin-4(3H)-one at 20 uM after 1 hr by UHPLC-UV-HRMS method
Assay type: ADME, Canis lupus familiaris, microsome
Conditions: not given
How it was run: (§1)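 Preparative incubation: substrate 20 µM with liver microsomes (2 mg/mL) of the listed species in 0.1 M potassium phosphate, pH 7.5, with MgCl2 3.3 mM and NADPH 1.3 mM. Run at 37°C in a shaking water bath and stopped with an equal volume of CH3CN. Products were fractionated by HPLC and quantified by qNMR in d6-DMSO.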

Structure (SMILES) | Drug metabolism
COc1ccc(Cc2nn3c([C@@H](CC(O)C(O)c4ccccc4)[C@@H](C)O)nc(C)c3c(=O)[nH]2)cc1OC (some centres undefined) | Metabolite_Detected
COc1ccc(Cc2nn3c([C@@H](CCC(O)c4ccccc4)[C@@H](C)O)nc(C)c3c(=O)[nH]2)cc1O (some centres undefined) | Metabolite_Detected
COc1ccc(Cc2nn3c([C@@H](CCC(=O)c4ccccc4)[C@@H](C)O)nc(C)c3c(=O)[nH]2)cc1OC | Metabolite_Detected
COc1ccc(Cc2nn3c([C@@H](CCC(O)c4ccccc4)[C@@H](C)O)nc(C)c3c(=O)[nH]2)cc1OC (single isomer, unassigned; diastereomer 1) | Metabolite_Detected
COc1cc(Cc2nn3c([C@@H](CCC(O)c4ccccc4)[C@@H](C)O)nc(C)c3c(=O)[nH]2)ccc1O (some centres undefined) | Metabolite_Detected

System: Liver
Test: Drug level in mouse liver microsomes treated with 7-(5-(4-Chlorophenyl)-1,3-dimethyl-1H-pyrazol-4-yl)-2,5-dimethylimidazo[5,1-f ][1,2,4]triazin-4(3H)-one at 20 uM after 1.5 hrs by UHPLC-UV-HRMS method
Assay type: ADME, microsome
Conditions: not given
How it was run: as §1

Structure (SMILES) | Drug metabolism
Cc1nn2c(-c3c(CO)nn(C)c3-c3ccc(Cl)cc3)nc(C)c2c(=O)[nH]1 | Metabolite_Detected

System: not listed separately
Test: Intrinsic clearance in human hepatocytes assessed per million cells at 1 uM after 0.5 to 4 hrs by HPLC-HRMS method
Assay type: ADME, cell-based, Hepatocyte
Conditions: hepatocytes, 1 µM
How it was run: (§2)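 Compound at 1 µM was dried from d6-DMSO and redissolved in Williams E medium. Pooled human hepatocytes were added at 680000 cells/mL. Samples were quenched in water/CH3CN (2:1) with 2% formic acid and clozapine as internal standard, then analysed by HPLC-HRMS in positive-ion full scan. k came from the slope of ln peak-area ratio versus time; CLint = k / cell concentration. Non-specific binding was not measured.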

Structure (SMILES) | CLint
Cc1nc(-c2cnn3c2CN(CC2CCCC2O)CC3)c2c(=O)[nH]cnn12 (single isomer, unassigned; diastereomer 2) | 5.8 µL/min/1e6 cells

Same assay, conditions: human hepatocytes, read-out: CLH

Structure (SMILES) | hepatocyte CLint at 1 µM
COc1ccc(Cc2nn3c([C@@H](CCC(=O)c4ccccc4)[C@H](C)O)nc(C)c3c(=O)[nH]2)cc1OC | 32 µL/min/1e6 cells
COc1ccc(Cc2nn3c([C@@H](CCC(O)c4ccccc4)[C@H](C)O)nc(C)c3c(=O)[nH]2)cc1OC (stereo in doubt) | 11 µL/min/1e6 cells
COc1ccc(Cc2nn3c([C@@H](CC(O)C(O)c4ccccc4)[C@@H](C)O)nc(C)c3c(=O)[nH]2)cc1OC (some centres undefined) | 2.4 µL/min/1e6 cells
Cc1nn2c(-c3c(CO)nn(C)c3-c3ccc(Cl)cc3)nc(C)c2c(=O)[nH]1 | 11 µL/min/1e6 cells
COc1ccc(Cc2nn3c([C@@H](C(O)CC(O)c4ccccc4)[C@H](C)O)nc(C)c3c(=O)[nH]2)cc1OC (some centres undefined) | 4.3 µL/min/1e6 cells
Cc1nn2c(-c3c(C)nn(C)c3-c3ccc(C(F)(F)F)c(CO)c3)nc(C)c2c(=O)[nH]1 | 3.9 µL/min/1e6 cells
COc1ccc(Cc2nn3c([C@@H](CCC(O)c4ccccc4)[C@@H](C)O)nc(C)c3c(=O)[nH]2)cc1O (some centres undefined) | 12 µL/min/1e6 cells
COc1ccc(Cc2nn3c([C@@H](CCC(O)c4ccccc4)[C@H](C)O)nc(C)c3c(=O)[nH]2)cc1O (some centres undefined) | 9.6 µL/min/1e6 cells
COc1ccc(Cc2nn3c([C@@H](CCC(=O)c4ccccc4)[C@@H](C)O)nc(C)c3c(=O)[nH]2)cc1OC | 25 µL/min/1e6 cells
COc1ccc(Cc2nn3c([C@@H](CCC(O)c4ccccc4)[C@@H](C)O)nc(C)c3c(=O)[nH]2)cc1OC (single isomer, unassigned; diastereomer 1) | 14 µL/min/1e6 cells
COc1cc(Cc2nn3c([C@@H](CCC(O)c4ccccc4)[C@@H](C)O)nc(C)c3c(=O)[nH]2)ccc1O (some centres undefined) | 13 µL/min/1e6 cells

System: Liver
Test: Drug level in human liver microsomes treated with 2-(3,4-dimethoxybenzyl)-7-((2S,3R)-2-hydroxy-6-phenylhexan-3-yl)-5-methylimidazo[1,5-f][1,2,4]triazin-4(3H)-one at 20 uM after 1 hr by UHPLC-UV-HRMS method
Assay type: ADME, microsome
Conditions: not given
How it was run: as §1

Structure (SMILES) | Drug metabolism
COc1ccc(Cc2nn3c([C@@H](CCC(=O)c4ccccc4)[C@H](C)O)nc(C)c3c(=O)[nH]2)cc1OC | Metabolite_Detected
COc1ccc(Cc2nn3c([C@@H](CCC(O)c4ccccc4)[C@H](C)O)nc(C)c3c(=O)[nH]2)cc1OC (stereo in doubt) | Metabolite_Detected
COc1ccc(Cc2nn3c([C@@H](C(O)CC(O)c4ccccc4)[C@H](C)O)nc(C)c3c(=O)[nH]2)cc1OC (some centres undefined) | Metabolite_Detected
COc1ccc(Cc2nn3c([C@@H](CCC(O)c4ccccc4)[C@H](C)O)nc(C)c3c(=O)[nH]2)cc1O (some centres undefined) | Metabolite_Detected

System: not listed separately
Test: Drug level in hamster liver microsomes treated with 7-(5-(4-Methoxyphenyl)-1,3-dimethyl-1H-pyrazol-4-yl)-2,5-dimethylimidazo[5,1-f ][1,2,4]triazin-4(3H)-one at 20 uM after 1.5 hrs by UHPLC-UV-HRMS method
Assay type: ADME, microsome
Conditions: cricetinae
How it was run: as §1

Structure (SMILES) | Drug metabolism
COc1ccc(-c2c(-c3nc(CO)c4c(=O)[nH]c(C)nn34)c(C)nn2C)cn1 | Metabolite_Detected

Target: cGMP-dependent 3',5'-cyclic phosphodiesterase (Homo sapiens, UniProt O00408)
Test: Inhibition of human PDE2A1 using 3',5'-[3H]cGMP as substrate after 30 mins by scintillation proximity assay
Conditions: not given

cGMP-dependent 3',5'-cyclic phosphodiesterase, sequence (O00408 whole entry): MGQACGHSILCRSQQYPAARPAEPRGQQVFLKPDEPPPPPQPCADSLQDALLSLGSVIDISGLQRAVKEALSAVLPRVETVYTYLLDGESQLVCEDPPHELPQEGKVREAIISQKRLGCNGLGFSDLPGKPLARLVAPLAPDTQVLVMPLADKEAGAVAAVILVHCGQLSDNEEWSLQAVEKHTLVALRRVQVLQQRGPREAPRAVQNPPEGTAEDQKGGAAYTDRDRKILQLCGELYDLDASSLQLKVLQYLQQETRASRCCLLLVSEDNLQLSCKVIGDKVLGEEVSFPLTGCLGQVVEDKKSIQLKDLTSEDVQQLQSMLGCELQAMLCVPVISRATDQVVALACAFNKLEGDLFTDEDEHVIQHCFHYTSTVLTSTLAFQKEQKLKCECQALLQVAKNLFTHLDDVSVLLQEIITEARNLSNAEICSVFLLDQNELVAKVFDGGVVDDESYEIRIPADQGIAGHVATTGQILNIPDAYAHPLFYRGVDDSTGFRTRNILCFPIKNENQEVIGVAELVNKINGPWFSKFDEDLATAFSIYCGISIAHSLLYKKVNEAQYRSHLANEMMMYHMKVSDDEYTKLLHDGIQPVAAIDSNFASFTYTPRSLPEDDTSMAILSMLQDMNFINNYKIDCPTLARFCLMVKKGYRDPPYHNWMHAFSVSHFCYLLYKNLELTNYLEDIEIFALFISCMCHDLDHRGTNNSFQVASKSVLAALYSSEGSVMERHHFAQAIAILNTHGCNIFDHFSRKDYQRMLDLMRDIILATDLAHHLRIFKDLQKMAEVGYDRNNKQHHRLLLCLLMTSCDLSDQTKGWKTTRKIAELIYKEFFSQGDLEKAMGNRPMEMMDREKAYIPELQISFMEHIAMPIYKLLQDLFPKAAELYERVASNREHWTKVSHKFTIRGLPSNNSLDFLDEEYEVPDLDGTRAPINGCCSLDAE

Structure (SMILES) | IC50
Cc1nn2c(-c3c(C)nn(C)c3-c3ccc(C(F)(F)F)cc3)nc(CO)c2c(=O)[nH]1 | 0.3 nM
Cc1nc(-c2cnn3c2CN(CC2CCCC2O)CC3)c2c(=O)[nH]cnn12 (single isomer, unassigned; diastereomer 2) | > 2000 nM

System: not listed separately
Test: Metabolic stability in human hepatocytes at 1 uM after 0.5 to 4 hrs by HPLC-HRMS method
Assay type: ADME, cell-based, Hepatocyte
Conditions: not given
How it was run: as §2

Structure (SMILES) | Stability
Cc1nn2c(-c3c(C)n[nH]c3-c3ccc(C(F)(F)F)cc3)nc(CO)c2c(=O)[nH]1 | Stable
Cc1nn2c(-c3c(C)nn(C)c3-c3ccc(C(F)(F)F)cc3)nc(CO)c2c(=O)[nH]1 | Stable
Cc1nn2c(-c3c(CO)nn(C)c3-c3ccc(C(F)(F)F)c(CO)c3)nc(C)c2c(=O)[nH]1 | Stable
Cc1nn2c(-c3c(C(=O)O)nn(C)c3-c3ccc(C(F)(F)F)c(C)c3)nc(C)c2c(=O)[nH]1 | Stable
COc1ccc(-c2c(-c3nc(CO)c4c(=O)[nH]c(C)nn34)c(C)nn2C)cn1 | Stable

System: not listed separately
Test: Drug level in hamster liver microsomes treated with 7-(1,3-Dimethyl-5-(4-(trifluoromethyl)phenyl)-1H-pyrazol-4-yl)-5-(methoxymethyl)-2-methylimidazol[5,1-f ][1,2,4]triazin-4-(3H)-one at 20 uM after 1 hr by UHPLC-UV-HRMS method
Assay type: ADME, microsome
Conditions: cricetinae
How it was run: as §1

Structure (SMILES) | Drug metabolism
Cc1nn2c(-c3c(C)n[nH]c3-c3ccc(C(F)(F)F)cc3)nc(CO)c2c(=O)[nH]1 | Metabolite_Detected
Cc1nn2c(-c3c(C)nn(C)c3-c3ccc(C(F)(F)F)cc3)nc(CO)c2c(=O)[nH]1 | Metabolite_Detected
